Data reported in ChEMBL document CHEMBL1135577, “Synthesis and biological evaluation of structurally highly modified analogues of the antimitotic natural product curacin A” (J Med Chem, 2002).
Active and inactive are the calls of the source. No cut-off for these calls is given here.

Key:
[1] = test system: A2780; assay: Tested for colchicine binding inhibition, using human ovarian cancer cell lines (at 5 uM ); format: functional
Procedure, shortened: (§1)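 [3H]colchicine (5 μM) was incubated with 1 μM tubulin and agent (1-250 μM) or DMSO vehicle (5% v/v) at 30 °C for 15 min or 37 °C for 10 min, in 1 M monosodium glutamate, 0.1 M glucose-1-phosphate, 1 mM MgCl2, 1 mM GTP and 0.5 mg/mL BSA. Samples were filtered through DEAE-cellulose and counted by scintillation. Values are means (N = 9 over four concentrations) ± SD.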

[2] = molecular target: Tubulin (Bos taurus); assay: Inhibition of tubulin polymerization of purified bovine brain tubulin
[3] = test system: MCF7; assay: Tested for 50% growth inhibitory concentration by using MCF-7 cell lines.; format: functional; conditions: Homo sapiens
Procedure, shortened: (§2)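 Cultured human tumor cells were seeded at 500-2000 cells/well, allowed to attach for 48 h, then exposed continuously for 48 h to DMSO vehicle or agent at five concentrations (e.g., 50-0.08 μM, 10-0.016 μM or 1-0.0016 μM series), each in quadruplicate. A time-zero plate was included. Cell number was read by MTS/phenazine methanesulfonate at A490-A630. Values are means (N = 4 over 10 concentrations) ± SD.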

[4] = test system: 2008; assay: 50% Growth inhibitory concentration( GI 50 ) by using 2008 human ovarian carcinoma cell lines.; format: functional; procedure, shortened: as §2
[5] = test system: PC-3; assay: 50% Growth inhibitory concentration by using PC -3 human prostate carcinoma cell lines (48h continuous exposure); format: functional; conditions: PC-3, 48 h; procedure, shortened: as §2
[6] = test system: A2780; assay: Compound was tested for Tubulin polymerization inhibition by using human ovarian cancer cell lines.; format: functional
Procedure, shortened: (§3)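 Tubulin (10 μM final, 1 mg/mL) was preincubated with agent in DMSO (4% v/v final) and 0.8 M monosodium glutamate for 15 min at 30 °C, then cooled to 0 °C and GTP (0.4 mM final) added. Turbidity at 350 nm was followed for 20 min at 30 °C. […] Values are averages of two determinations.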

[7] = test system: A2780; assay: Compound was tested for Tubulin polymerization inhibition by using human ovarian carcinoma cell lines.;NA means not active; format: functional, cell-based; procedure, shortened: as §3
[8] = test system: A2780; assay: Compound was tested for colchicine binding inhibition by using human ovarian carcinoma cell lines (at 5 uM );NA means not active; format: functional, cell-based; procedure, shortened: as §1
[9] = Average growth inhibition activity in analogy of ca.; format: functional; procedure, shortened: as §2
[10] = test system: A2780; assay: Inhibition of tubulin polymerization in analogy of ca.; format: functional, cell-based; conditions: Homo sapiens; procedure, shortened: as §3
[11] = test system: MDA-MB-231; assay: Compound was tested for 50% Growth Inhibitory concentration by using MDA - MB231 human breast carcinoma cell lines.; format: functional
Procedure, shortened: (§4)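 Cells (500–2000/well) attached and grew for 48 h, then received DMSO vehicle or agent at five-point 5-fold dilutions (from 50, 10 or 1 μM top) for 48 h, continuous exposure. A time-zero plate was included, and each concentration was run in quadruplicate. Cell number was read by MTS/phenazine methanesulfonate, A490 minus A630. Values are means (N = 4 over 10 concentrations) ± SD.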

[12] = test system: MCF7; assay: Compound was tested for 50% Growth Inhibitory concentration against MCF-7 cell lines.; format: functional; conditions: Homo sapiens; procedure, shortened: as §4
[13] = test system: A2780; assay: Percent of Tubulin polymerization inhibition by using human ovarian cancer cell lines at a concentration of 5 uM; format: functional
Procedure, shortened: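 Purified tubulin (10 μM final, 1 mg/mL) was preincubated 15 min at 30 °C with agent in DMSO (4% v/v final) and 0.8 M monosodium glutamate. Samples were chilled to 0 °C, and GTP was added (0.4 mM final). Turbidity at 350 nm was followed for 20 min after a rapid rise to 30 °C. Inhibition was scaled between vehicle without GTP (100%) and GTP plus vehicle (0%). Values are averages of two determinations.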

[14] = test system: A2780; assay: Compound tested for colchicine Binding Inhibition by using human ovarian cancer cell line (at 5 uM ); format: functional
Procedure, shortened: (§5)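 [3H]-colchicine (5 μM, 2.3 TBq/mmol) and test agent (1–250 μM) or DMSO vehicle (5% v/v) were incubated with 1 μM purified tubulin at 30 °C for 15 min. The medium held 1 M monosodium glutamate, 0.1 M glucose-1-phosphate, 1 mM MgCl2, 1 mM GTP and 0.5 mg/mL BSA. Samples were filtered through DEAE-cellulose stacks, and […] was counted by scintillation. Values are means (N = 9 over four concentrations) ± SD.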

[15] = test system: A2780; assay: Colchicine Binding Inhibition ( CBI ) by using human ovarian cancer cell lines at 5 uM, (values are mean of 9 over 4 concentrations +/- SD); format: functional; procedure, shortened: as §5
[16] = test system: A2780; assay: Compound was tested for colchicine Binding Inhibition by using human ovarian carcinoma cell line (at 5 uM ); format: functional; procedure, shortened: as §1
[17] = test system: MDA-MB-231; assay: Compound was tested for 50% Growth Inhibitory concentration by using MDA-MB-231 cell lines.; format: functional; conditions: Homo sapiens; procedure, shortened: as §2
[18] = test system: A2780; assay: Compound was tested for Tubulin polymerization inhibition by using human ovarian carcinoma cell lines.; format: functional; procedure, shortened: as §3
[19] = test system: 2008; assay: Compound was tested for 50% growth inhibitory concentration by using human ovarian carcinoma cell lines (2008); format: functional; procedure, shortened: as §2
[20] = test system: PC-3; assay: Compound was tested for 50% growth inhibitory concentration by using human prostate carcinoma cell lines (PC -3); format: functional; procedure, shortened: as §2
[21] = test system: A2780; assay: Compound tested for colchicine Binding Inhibition by using human ovarian carcinoma cell line (at 5 uM ); format: functional; procedure, shortened: as §1

Row | Compound | inhibition at 5 µM [1] [%] | IC50 [2] [nM] | GI50 [3] [nM] | also measured
1 | C=CC[C@@H](CC/C(C)=C/C=C/CC/C=C\[C@@H]1CSC([C@@H]2C[C@@H]2C)=N1)OCOC | 81 | 640 | 220 | 
2 | C=CC[C@@H](CC/C(C)=C/C=C/CC/C=C\c1coc(C(C)(C)C)n1)OC | < 10 |  |  | GI50 [4]: > 50000 nM; GI50 [5]: > 50000 nM; TPI [6]: 51%
3 | CC(C)=C/C=C/CC/C=C\[C@@H]1CSC([C@@H]2C[C@@H]2C)=N1 |  | > 50000 |  | 
4 | C=CC[C@@H](CC/C(C)=C/C=C/CC/C=C\[C@@H]1CSC([C@@H]2C[C@@H]2C)=N1)OCC(F)(F)C(F)(F)C(F)(F)F | 12 | 5400 | > 10000 | 
5 | C=CC[C@@H](CC/C(C)=C/C=C/CC/C=C\[C@@H]1CSC([C@@H]2C[C@@H]2C)=N1)OC(=O)c1ccccc1 | 5 | > 80000 | > 10000 | 
6 | C=CC[C@@H](CC/C(C)=C/C=C/CC/C=C\[C@H]1CSC([C@@H]2C[C@@H]2C)=N1)OC | 3 | 5500 | > 1000 | 
7 | C/C=C\[C@@H]1CSC([C@@H]2C[C@@H]2C)=N1 |  |  |  | NA [7]: inactive; NA [8]: inactive
8 | COc1cc(/C=C\CC/C=C/C=C(\C)CCC(O)c2cccs2)cc(OC)c1OC (stereo not drawn) | 39 |  |  | GI50 [4]: 280 nM; TPI [6]: >95%
9 | COc1cc(/C=C\CC/C=C/C=C(\C)CCC(O)c2cc3ccccc3o2)cc(OC)c1OC (stereo not drawn) |  |  |  | GI50 [9]: 250 nM; IC50 [10]: 1000 nM
10 | C=CC[C@@H](CC/C(C)=C/C=C/CC/C=C\[C@@H]1CSC([C@@H]2C[C@@H]2C)=N1)OC [CURACIN A] |  | 720 |  | GI50 [4]: 35 nM; GI50 [5]: 50 nM; GI50 [11]: 96 nM; GI50 [12]: 40 nM; TPI [13]: 98%; inhibition at 5 µM [14]: 94%; inhibition at 5 µM [15]: 78%
11 | C=CC[C@@H](CC/C=C/C=C/CC/C=C\[C@@H]1CSC([C@@H]2C[C@@H]2C)=N1)OC | 53 |  | 340 | 
12 | CCC[C@@H](CC/C(C)=C/C=C/CCCCC1CSC([C@@H]2C[C@@H]2C)=N1)OC (stereo partly drawn) | 1 | 4600 | 3300 | 
13 | C=CC[C@@H](CC/C(C)=C\C=C\CC/C=C\[C@@H]1CSC([C@@H]2C[C@@H]2C)=N1)OC [CURACIN C] | 10 | 2300 | 3600 | 
14 | COc1cc(/C=N\OC[C@H]2C[C@@H]2C2C[C@]2(C)CCC(O)c2cccs2)cc(OC)c1OC (stereo partly drawn) |  |  |  | inhibition at 5 µM [16]: < 10%; GI50 [17]: 980 nM; TPI [18]: 26%; GI50 [19]: 9900 nM; GI50 [20]: 1200 nM
15 | COc1cc(/C=C/CC/C=C/C=C(\C)CCC(O)c2cccs2)cc(OC)c1OC (stereo not drawn) | < 10 |  |  | GI50 [4]: 21000 nM; GI50 [5]: 35000 nM; TPI [6]: 25%
16 | C=CC[C@@H](CC/C(C)=C/C=C/CC/C=C\c1csc([C@@H]2C[C@@H]2C)n1)OC | 74 | 740 | 300 | 
17 | C=CC[C@H](O)CC/C(C)=C/C=C/CC/C=C\C1CSC([C@@H]2C[C@@H]2C)=N1 (stereo partly drawn) | 82 | 870 | 450 | 
18 | C=CC[C@@H](CC/C(C)=C/C=C/CCCO)OC | 0 | > 80000 | > 10000 | 
19 | COc1cc(COCCC/C=C/C=C(\C)CCC(O)c2cccs2)cc(OC)c1OC (stereo not drawn) |  |  |  | inhibition at 5 µM [21]: < 10%; GI50 [17]: > 50000 nM; TPI [18]: 7%; GI50 [19]: 15000 nM; GI50 [20]: 18000 nM
